Calls of active or inactive are those of the source. The calls are words filed in the database; no cut-off is given here.
Tests used:
IPEC-J2 [1] = experiment: Induction of porcine IPEC-J2 cells monolayer development assessed as increase in transepithelial electrical resistance at 50 uM after 6 days by voltammetric method; assay type: functional, cell-based; conditions: Sus scrofa domesticus, time 6.0 day
Escherichia coli [2] = experiment: Growth inhibition of Escherichia coli DSM 2840 at 20 to 500 uM measured every 5 mins for 24 hrs by turbidometric analysis; assay type: functional, organism-based; conditions: dose 20-500 µM, time hrs <=24
Outline: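 Strains were revived from cryostocks and passaged twice daily in BHI with shaking at 37 °C over 2 days. Double-strength BHI plus diluted test stock (compounds in DMSO, 0.22 μm filtered), inoculum at final 10^4 CFU/mL, film-sealed for anaerobic conditions, 37 °C in plate reader. OD690 was read every 5 min for 24 h; lag time came from the lag-exponential method. Three independent experiments were run, each in triplicate.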

Escherichia coli [3] = experiment: Growth inhibition of Escherichia coli 0147:K89:K88 at 20 to 500 uM measured every 5 mins for 24 hrs by turbidometric analysis; assay type: functional, organism-based; conditions: dose 20-500 µM, time hrs <=24
Outline: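 Compound stocks were made in DMSO and filtered. The turbidimetric assay used double-strength BHI, 20–500 μM, E. coli at final 10^4 CFU/mL, and sealed anaerobic plates at 37 °C. OD690 was read every 5 min over 24 h.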

IPEC-J2 [4] = experiment: Induction of claudin-4 protein expression in porcine IPEC-J2 cells at 20 uM after 6 days by Western blot analysis; assay type: functional, cell-based; conditions: Sus scrofa domesticus, time 6.0 day
Outline: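 Inserts were treated apically with 20 μM from day 7, with medium renewed at day 10. At day 13 cells were lysed and protein equalized by BCA, then run on SDS–PAGE and transferred to nitrocellulose. Blots were probed with mouse anti-claudin 4 and an HRP secondary and detected by ECL. Band intensity was normalized to β-actin and expressed as fold over PBS control.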

IPEC-J2 [5] = experiment: Induction of porcine IPEC-J2 cells monolayer development assessed as increase in transepithelial electrical resistance at 20 uM after 6 days by voltammetric method; assay type: functional, cell-based; conditions: Sus scrofa domesticus, time 6.0 day
Outline: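 IPEC-J2 cells were seeded at 5 × 10^5/insert (0.4 μm PET) and cultured until TEER exceeded 1 kΩ cm2 (day 7). Apical medium was then replaced with 20 μM compound or PBS and renewed at day 10, with basolateral medium changed in parallel. TEER was read with an EVOM2 chopstick electrode at days 10 and 13. Mann–Whitney test versus PBS.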

O=c1oc2cc(O)ccc2c2cc(O)c(O)cc12
Activity (IPEC-J2 [1]): inactive | growth inhibition (GI) (Escherichia coli [2]): inactive | growth inhibition (GI) (Escherichia coli [3]): inactive

O=C(O[C@@H]1COC(=O)c2cc(O)c(O)c(O)c2-c2c(cc(O)c(O)c2O)C(=O)O[C@H]1[C@@H]1OC(=O)c2cc(O)c(O)c(O)c2-c2c(O)c(O)c(O)c3c2C(=O)O[C@H]1[C@H]3O)c1cc(O)c(O)c(O)c1Oc1cc2c(c(O)c1O)-c1c(cc(O)c(O)c1O)C(=O)OC[C@H]1OC(=O)c3cc(O)c(O)c(O)c3-c3c(O)c(O)c(O)c4c3C(=O)O[C@H]([C@H]3OC(=O)c5c-4c(O)c(O)c(O)c5[C@@H]3O)[C@@H]1OC2=O
Activity (IPEC-J2 [4]): Active | Activity (IPEC-J2 [5]): Active

O=c1oc2cc(O)ccc2c2ccc(O)cc12
Activity (IPEC-J2 [1]): inactive | growth inhibition (GI) (Escherichia coli [2]): inactive | growth inhibition (GI) (Escherichia coli [3]): inactive
